Assay results published in paper PMC4143594 (Clinical Drug Investigation, 2014).
Like-named read-outs stand apart in the source and are kept apart here.

Experiments:
[1] = type: in vivo, healthy subjects (human); conditions: for C max,IDeg,SD, mean estimate: serum, ELISA
How it was run: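 Fasted healthy adults (n=20) in a randomised, open-label, complete crossover received single SC doses of 0.4 U/kg, 13–21 days apart. Dosing was by syringe into a lifted skinfold of anterior thigh, lower abdominal wall or outer deltoid, each followed by a 24-h euglycaemic clamp (4.5 mmol/L). Serum was sampled over 120 h and assayed by compound-specific sandwich ELISA (LLOQ 20 pmol/L).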

[2] = 24-h euglycaemic clamp after a single SC dose; type: in vivo, healthy subjects (human)
[3] = cited from earlier work
[4] = single SC dose 0.4 U/kg in abdomen, 20 evaluations
[5] = single SC dose 0.4 U/kg in deltoid, 20 evaluations
[6] = single SC dose 0.4 U/kg in thigh, 19 evaluations
[7] = single SC dose 0.4 U/kg, ANOVA of log-transformed AUC
[8] = single SC dose 0.4 U/kg, ANOVA of log-transformed values

insulin degludec
Maximum concentration (C max,IDeg,SD) higher in deltoid or abdomen than in thigh ([1]; single SC dose 0.4 U/kg): 23–27%
C max,IDeg,SD, mean estimate [1, 4]: 2,388 pmol/L
C max,IDeg,SD, mean estimate [1, 5]: 2,462 pmol/L
C max,IDeg,SD, mean estimate [1, 6]: 1,938 pmol/L
AUCIDeg,0–120h,SD mean ratio [95 % CI], abdomen vs. deltoid [1, 7]: 1.01 [0.96–1.06]
AUCIDeg,0–120h,SD mean ratio [95 % CI], abdomen vs. thigh [1, 7]: 1.07 [1.03–1.11]
AUCIDeg,0–120h,SD mean ratio [95 % CI], deltoid vs. thigh [1, 7]: 1.06 [1.01–1.10]
C max,IDeg,SD mean ratio [95 % CI], abdomen vs. deltoid [1, 8]: 0.97 [0.84–1.12]
C max,IDeg,SD mean ratio [95 % CI], abdomen vs. thigh [1, 8]: 1.23 [1.07–1.42]
C max,IDeg,SD mean ratio [95 % CI], deltoid vs. thigh [1, 8]: 1.27 [1.08–1.49]
GIRmax,SD, mean estimate [2, 4]: 3.0 mg/(kg·min)
GIRmax,SD, mean estimate [2, 5]: 3.0 mg/(kg·min)
GIRmax,SD, mean estimate [2, 6]: 2.7 mg/(kg·min)
Time to reach steady state ([3]; once-daily injections): 2 to 3 days

insulin detemir
AUC higher following SC injection in abdomen or deltoid than in thigh [3]: approximately 10%

insulin glargine
Half-life after SC administration [3]: 12 h
